Reference: ChEMBL document CHEMBL2331347, “Biselectivity of isoDGR peptides for fibronectin binding integrin subtypes α5β1 and αvβ6: conformational control through flanking amino acids” (J Med Chem, 2013)
pIC50: −log10 of the molar value.

Key:
Integrin alpha-V/beta-5 = Integrin alpha-V/beta-5 (Homo sapiens, UniProt P06756+P18084); assay: Inhibition of vitronectin binding to Integrin alphaVbeta5 receptor (unknown origin) by competitive ELISA; assay type: protein-complex assay
Integrin alpha-5/beta-1 = Integrin alpha-5/beta-1 (Homo sapiens, UniProt P05556+P08648); assay: Inhibition of fibronectin binding to human Integrin alpha5beta1 receptor by competitive ELISA; assay type: protein-complex assay
How it was run: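 Plates coated overnight at 4 °C with 0.5 μg/mL fibronectin at pH 9.6, then blocked with 1% BSA in Tris buffer containing Ca, Mg and Mn. Soluble human α5β1 (1.0 μg/mL final) and inhibitor (0.00013−10 μM final) incubated 1 h at RT. Bound integrin detected with anti-CD49e and peroxidase secondary antibody, A450. Duplicates; IC50 taken as the inflection point of the inhibition curve.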

Integrin alpha-V/beta-6 = Integrin alpha-V/beta-6 (Homo sapiens, UniProt P06756+P18564); assay: Inhibition of latency-associated peptide binding to Integrin alphaVbeta6 receptor (unknown origin) by competitive ELISA; assay type: protein-complex assay
How it was run: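 LAP coated at 0.4 μg/mL; soluble αvβ6 at 0.25 μg/mL final, mixed with serially diluted inhibitor. Bound integrin detected with anti-human αv antibody (1:500), then peroxidase secondary antibody (2.0 μg/mL), A450. Blocking, washing and curve analysis as for the α5β1 ELISA; IC50 from the inflection point.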

[1] = biological target: Integrin alpha-IIb/beta-3 (Homo sapiens, UniProt P05106+P08514); assay: Inhibition of fibrinogen binding to Integrin alpha2bbeta3 receptor (unknown origin) by competitive ELISA; assay type: protein-complex assay
Integrin alpha-V/beta-3 = Integrin alpha-V/beta-3 (Homo sapiens, UniProt P05106+P06756); assay: Inhibition of vitronectin binding to Integrin alphaVbeta3 receptor (unknown origin) by competitive ELISA; assay type: protein-complex assay
[2] = Induction of focal adhesions formation in rat REF52 cells plated on 68 nm nanopatterned surfaces assessed as axial ratio after 4 hrs post cells plating by immunofluorescence microscopy; assay type: functional
How it was run: (§1)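 REF52 rat embryonic fibroblasts (grown in DMEM with 10% FBS, 37 °C, 5% CO2) trypsinized and plated at 150 cells/mm2 in DMEM with 1% FBS on passivated gold nanopatterns (68 ± 9 nm spacing) functionalized with 25 μM peptide for 1 h. Fixed after 4 or 24 h, immunostained for paxillin, with phalloidin for actin and DAPI for nuclei, imaged at 63×.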

[3] = Induction of focal adhesions formation in rat REF52 cells plated on 68 nm nanopatterned surfaces assessed as focal adhesion total area/cell area ratio after 24 hrs post cells plating by immunofluorescence microscopy; assay type: functional; how it was run: as §1
[4] = Induction of focal adhesions formation in rat REF52 cells plated on 68 nm nanopatterned surfaces assessed as focal adhesion area after 4 hrs post cells plating by immunofluorescence microscopy; assay type: functional; how it was run: as §1
[5] = Induction of focal adhesions formation in rat REF52 cells plated on 68 nm nanopatterned surfaces assessed as focal adhesion area length after 4 hrs post cells plating by immunofluorescence microscopy; assay type: functional; how it was run: as §1
[6] = Induction of focal adhesions formation in rat REF52 cells plated on 68 nm nanopatterned surfaces assessed as focal adhesion area after 24 hrs post cells plating by immunofluorescence microscopy; assay type: functional; how it was run: as §1
[7] = Induction of focal adhesions formation in rat REF52 cells plated on 68 nm nanopatterned surfaces assessed as focal adhesion area length after 24 hrs post cells plating by immunofluorescence microscopy; assay type: functional; how it was run: as §1
[8] = Induction of focal adhesions formation in rat REF52 cells plated on 68 nm nanopatterned surfaces assessed as axial ratio after 24 hrs post cells plating by immunofluorescence microscopy; assay type: functional; how it was run: as §1
[9] = Induction of focal adhesions formation in rat REF52 cells plated on 68 nm nanopatterned surfaces assessed as focal adhesion area width after 24 hrs post cells plating by immunofluorescence microscopy; assay type: functional; how it was run: as §1
[10] = Induction of focal adhesions formation in rat REF52 cells plated on 68 nm nanopatterned surfaces assessed as focal adhesion total area/cell area ratio after 4 hrs post cells plating by immunofluorescence microscopy; assay type: functional; how it was run: as §1
[11] = Induction of focal adhesions formation in rat REF52 cells plated on 68 nm nanopatterned surfaces assessed as focal adhesion area width after 4 hrs post cells plating by immunofluorescence microscopy; assay type: functional; how it was run: as §1

| SMILES | pIC50 (Integrin alpha-V/beta-5) | pIC50 (Integrin alpha-5/beta-1) | pIC50 (Integrin alpha-V/beta-6) | pIC50 [1] | pIC50 (Integrin alpha-V/beta-3) | also measured |
| --- | --- | --- | --- | --- | --- | --- |
| N=C(N)NCCC[C@@H]1NC(=O)[C@H](CCCCN)NC(=O)[C@@H](Cc2ccccc2)NC(=O)[C@H](CC(=O)O)NC(=O)CNC1=O | 6.51 | 6.88 | 7.17 | < 5.00 |  |  |
| NC(N)=NCCC[C@@H]1NC(=O)CNC(=O)C[C@@H](C(=O)O)NC(=O)[C@@H](c2ccccc2)NC(=O)[C@H](Cc2ccc(O)cc2)NC1=O |  | 7.41 |  |  | < 5.00 |  |
| NC(N)=NCCC[C@@H]1NC(=O)CNC(=O)C[C@@H](C(=O)O)NC(=O)[C@@H](c2ccccc2)NC(=O)[C@H](CCC(=O)O)NC1=O |  | 7.04 |  |  | 5.41 |  |
| NC(N)=NCCC[C@@H]1NC(=O)CNC(=O)C[C@@H](C(=O)O)NC(=O)[C@@H](c2ccccc2)NC(=O)[C@@H]2CCCN2C1=O |  | 6.95 |  |  | 6.17 |  |
| N=C(N)NCCC[C@@H]1NC(=O)[C@H](CCCCNC(=O)CCSCCOCCOCCOCCOCCOCCOCCO)NC(=O)[C@@H](Cc2ccccc2)NC(=O)[C@H](CC(=O)O)NC(=O)CNC1=O |  | 6.71 |  |  | 7.87 | Ratio [2]: 3.24; Ratio [3]: 0.076; Activity [4]: 3.4 um2; Activity [5]: 3.78 um; Activity [6]: 4.12 um2; Activity [7]: 4.17 um; Ratio [8]: 3.42; Activity [9]: 1.31 um; Ratio [10]: 0.093; Activity [11]: 1.25 um |
| NC(N)=NCCC[C@@H]1NC(=O)CNC(=O)C[C@@H](C(=O)O)NC(=O)[C@@H](c2ccccc2)NC(=O)[C@H](Cc2c[nH]c3ccccc23)NC1=O |  | 7.14 |  |  | < 5.00 |  |
| CC(C)[C@@H]1NC(=O)[C@H](CCCN=C(N)N)NC(=O)CNC(=O)C[C@@H](C(=O)O)NC(=O)[C@@H](c2ccccc2)NC1=O |  | 6.94 |  |  | 6.24 |  |
| Cc1ccnc(NCCCC(=O)NCC(=O)NC(CC(=O)O)c2ccc(-c3cccc4ccccc34)cc2)c1 (stereo unspecified) | < 5.00 | 5.55 | 8.40 | < 5.00 | < 5.00 |  |
| NCCCC[C@@H]1NC(=O)[C@H](CCCN=C(N)N)NC(=O)CNC(=O)C[C@@H](C(=O)O)NC(=O)[C@@H](c2ccccc2)NC1=O | < 5.00 | 7.03 | 6.85 | < 5.00 | 6.29 |  |

Stronger by pIC50 (Integrin alpha-5/beta-1), values ahead:

| pIC50 (Integrin alpha-V/beta-5) | pIC50 (Integrin alpha-5/beta-1) | pIC50 (Integrin alpha-V/beta-6) | pIC50 [1] | pIC50 (Integrin alpha-V/beta-3) | SMILES | also measured |
| --- | --- | --- | --- | --- | --- | --- |
|  | 8.06 |  |  | < 5.00 | NC(N)=NCCC[C@@H]1NC(=O)CNC(=O)C[C@@H](C(=O)O)NC(=O)[C@@H](c2ccccc2)NC(=O)[C@@H](Cc2ccc(O)cc2)NC1=O |  |
| < 5.00 | 8.26 | 7.04 | < 5.00 | < 5.00 | NC(N)=NCCC[C@@H]1NC(=O)CNC(=O)C[C@@H](C(=O)O)NC(=O)[C@@H](c2ccccc2)NC(=O)[C@@H](Cc2c[nH]c3ccccc23)NC1=O |  |
|  | 7.57 |  |  | < 5.00 | N=C(N)NCCC[C@@H]1NC(=O)CNC(=O)C[C@@H](C(=O)O)NC(=O)[C@@H](c2ccccc2)NC(=O)[C@@H](CCCCNC(=O)CCSCCOCCOCCOCCOCCOCCOCCO)NC1=O | Ratio [2]: 6.01; Ratio [3]: 0.079; Activity [4]: 1.24 um2; Activity [5]: 2.92 um; Activity [6]: 2.61 um2; Activity [7]: 3.94 um; Ratio [8]: 4.68; Activity [9]: 0.9 um; Ratio [10]: 0.07; Activity [11]: 0.51 um |
|  | 7.96 |  |  | < 5.00 | NC(N)=NCCC[C@@H]1NC(=O)CNC(=O)C[C@@H](C(=O)O)NC(=O)[C@@H](c2ccccc2)NC(=O)[C@@H](CCC(=O)O)NC1=O |  |
| < 5.00 | 7.72 | 6.97 | < 5.00 | < 6.00 | N=C(N)NCCC[C@@H]1NC(=O)CNC(=O)C[C@@H](C(=O)O)NC(=O)[C@@H](c2ccccc2)NC(=O)CNC1=O |  |
|  | 8.15 |  |  | < 5.00 | N=C(N)NCCC[C@@H]1NC(=O)CNC(=O)C[C@@H](C(=O)O)NC(=O)[C@@H](c2ccccc2)NC(=O)[C@H]2CCCN2C1=O |  |
|  | 8.14 |  |  | < 5.00 | CC(C)[C@H]1NC(=O)[C@H](CCCN=C(N)N)NC(=O)CNC(=O)C[C@@H](C(=O)O)NC(=O)[C@@H](c2ccccc2)NC1=O |  |
| < 5.00 | 8.06 | 7.72 | < 5.00 | < 5.00 | N=C(N)NCCC[C@@H]1NC(=O)CNC(=O)C[C@@H](C(=O)O)NC(=O)[C@@H](c2ccccc2)NC(=O)[C@@H](CCCCN)NC1=O |  |
